# Results gathered from unrelated publications.
# Each line is one published result; the experiments were not run side by side.
# Target: Tyrosine-protein kinase FRK (FRK, Homo sapiens, UniProt P42685)
SMILES,test,conditions,remaining binding [%]
Cc1cnc(Nc2ccc(C(=O)N3CCC(N4CCCC4)CC3)cc2)nc1-c1cc2ccccc2s1,"binding, competition with immobilised ligand",1 µM,76
O=C(Nc1c[nH]nc1C(=O)NC1CCNCC1)c1cc(F)cc(F)c1,"binding, competition with immobilised ligand",1 µM,82
O=C(c1ccc(Nc2nccc(-c3cc4ccccc4s3)n2)cc1)N1CCC(N2CCCC2)CC1,"binding, competition with immobilised ligand",1 µM,83
NS(=O)(=O)c1cc(NC(=O)C2(c3ccccc3Cl)CC2)ccc1Oc1cccc(Cl)c1,"cell-free assay, competition with immobilised ligand",1 µM,99
CCN1CCN(Cc2ccc(C(=O)Nc3ccc(C)c(Oc4ccc5c(c4)CC(=O)N5)c3)cc2C(F)(F)F)CC1,"binding, competition with immobilised ligand",1 µM,13
COc1ncc2cc3ccccc3nc2c1C#N,"cell-free assay, competition with immobilised ligand",5 µM,99
COc1ccc2c(c1)O[C@@H](c1ccc(OC)c(OC)c1)C[C@H]2NC(=O)C1(c2ccc3c(c2)OC(F)(F)O3)CC1,"cell-free assay, competition with immobilised ligand",1 µM,100
CN(C)c1ncc(F)c(-c2cnn3ncccc23)n1,"binding, competition with immobilised ligand",1 µM,100
C[C@@H](c1cccc(C#N)c1)n1cc(Cl)cc(C(N)=O)c1=N,"cell-free assay, competition with immobilised ligand",1 µM,100
FC(F)(F)Oc1cccc(-c2cnc3ccc(-c4ccncc4)nn23)c1,"cell-free assay, competition with immobilised ligand",5 µM,59
COc1cnc(Nc2cccc(S(N)(=O)=O)c2)nc1N1CCN(c2ccccc2)C(=O)C1,"binding, competition with immobilised ligand",1 µM,100
N#Cc1ccc(Nc2ccc3[nH]c(=O)[nH]c3c2)c(Cl)c1,"cell-free assay, competition with immobilised ligand",1 µM,73
CN(CCCC(F)(F)F)c1nccc(-c2cnn3ncccc23)n1,binding,1 µM,93
CCCOc1ccc([C@H]2[C@H](C(=O)O)[C@@H](c3ccc4c(c3)OCO4)CN2CC(=O)Nc2c(CC)cccc2CC)cc1,"cell-free assay, competition with immobilised ligand",1 µM,100
CN(c1nccc(-c2cnn3ncccc23)n1)C1CC1,binding,1 µM,85
Nc1ncc2c(n1)-c1c([nH]c3ccc(C#CC4CC4)cc13)CCCC2,"binding, competition with immobilised ligand",1 µM,95
F[C@@H]1CCN(c2nccc(-c3cnn4ncccc34)n2)C1,binding,1 µM,88
O=C(c1ccc(Nc2ncc(Cl)c(-c3cc4ccccc4s3)n2)cc1)N1CCC(N2CCCC2)CC1,"binding, competition with immobilised ligand",1 µM,90
N[C@H]1CCN(c2nccc(-c3cnn4ncccc34)n2)C1,"binding, competition with immobilised ligand",1 µM,100
C[C@@H](c1ccc(-n2cnc3c(N)ncnc32)cc1)N1CCc2nn(C)c(Cc3ccccc3)c2C1=O,"binding, competition with immobilised ligand",0.1 µM,91
C[C@H]1CCN(c2nccc(-c3cnn4ncccc34)n2)C1,binding,1 µM,100
Nc1c(C(=O)NCc2ccc(C(=O)NCCCC3CCCCC3)cc2)cnn1-c1ccccc1,"cell-free assay, competition with immobilised ligand",0.1 µM,100
